In ChEMBL document CHEMBL4480436, “Lead optimization of selective tubulin inhibitors as anti-trypanosomal agents” (Bioorg Med Chem, 2019):

How the values were obtained:
[1] = system: Trypanosoma brucei brucei; experiment: Inhibition of tubulin polymerization in Trypanosoma brucei brucei Lister 427 assessed as increase in non-polymerized tubulin after 12 hrs by Western blot analysis
In short: (§1)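 Trypanosomes treated with different doses (0.5% DMSO) for 12 h, washed in TDB pH 7.4 and lysed in Pipes pH 6.8/EGTA/MgCl2/0.15% Triton X-100/glycerol buffer, 4 °C, 5 min. Lysate spun 15,000 g 30 min at 4 °C: supernatant taken as non-polymerized tubulin, RIPA-resuspended pellet as polymerized. Equal cell equivalents (1.83 × 10^7) run on 10% SDS-PAGE for western blot.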

[2] = system: Trypanosoma brucei brucei; experiment: Inhibition of tubulin polymerization in Trypanosoma brucei brucei Lister 427 assessed as decrease in polymerized tubulin after 12 hrs by Western blot analysis; in short: as §1
[3] = Selectivity index, ratio of IC50 for HEK293 cells to IC50 for Trypanosoma brucei brucei Lister 427; assay type: toxicity; settings: human, read-out: Ratio IC50
In short: (§2)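 Ratio of mammalian MTT IC50 (48 h) to T. brucei MTS IC50 (48 h), both from quadruplicate dose–response fits.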

[4] = system: HEK293; experiment: Cytotoxicity against HEK293 cells after 48 hrs by MTT assay; assay type: cell-based; settings: Homo sapiens, HEK293, 48 h
In short: (§3)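 Cells kept in RPMI1640 with 10% heat-inactivated FBS, 2 mM L-glutamine, 1 mM pyruvate, pen-strep, 37 °C, 5% CO2. 3000 cells/well seeded 24 h, then exposed to graded concentrations (DMSO ≤0.1% final) for 48 h. Then 0.5 mg/mL MTT 3 h at 37 °C, DMSO solubilization, absorbance 570 nm. Quadruplicate data fitted to dose–response curves for IC50.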

[5] = system: Trypanosoma brucei brucei; experiment: Antiparasitic activity against Trypanosoma brucei brucei Lister 427 assessed as reduction in parasite viability after 48 hrs by MTS assay; assay type: functional, organism-based; settings: Lister 427, 48 h
In short: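 Bloodstream-form Lister 427 grown in HMI-9 with 10% FBS, 37 °C, 7.5% CO2. 5000 cells/well exposed to graded concentrations with 0.1% DMSO for 48 h at 37 °C. MTS/PMS reagent then added, 3 h at 37 °C, formazan read at 490 nm. Quadruplicate data normalized and fitted to dose–response curves for IC50 (Mean ± S.D.).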

[6] = system: RAW264.7; experiment: Cytotoxicity against mouse RAW264.7 cells after 48 hrs by MTT assay; assay type: cell-based; settings: RAW264.7, 48 h; in short: as §3
[7] = Selectivity index, ratio of IC50 for mouse RAW264.7 cells to IC50 for Trypanosoma brucei brucei Lister 427; assay type: toxicity; settings: read-out: Ratio IC50; in short: as §2
[8] = 1-Octanol/DDH2O partition coefficient, log P of the compound incubated for 48 hrs under stirring condition measured by UV-Vis spectrophotometric method; assay type: physicochemical; settings: for logP: octanol/water, 48 h
In short: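 Slow-stir shake method (OECD-based, modified): compound dissolved in water-saturated 1-octanol, centrifuged 5000 rpm 5 min, supernatant mixed with equal volume octanol-saturated water, stirred at room temperature 48 h. Phases separated by centrifugation; octanol-phase UV absorbance read before and after. Log P = log[Ax/(A0−Ax)]. Repeated three times, Mean ± SD.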

SMILES | inhibition [1] | inhibition [2] | IC50 [5] | logP [8] | logP at 48 h ([8]; 1-octanol/DDH2O) | selectivity ratio [3] | IC50 [4] | IC50 [6] | selectivity ratio [7]
Cc1cc(NC(=O)c2cc(C(F)(F)F)cc(C(F)(F)F)c2)ccc1NS(C)(=O)=O | Dose-dependent effect | Dose-dependent effect | 2.93 µM | 1.957 | – | 56 | 163 µM | > 250 µM | > 85
CN(c1ccc(NC(=O)c2ccc(C#N)cc2)cc1OCc1ccc(C(F)(F)F)cc1)S(=O)(=O)Cc1ccccc1 | – | – | – | – | 2.9 | – | – | – | –
N#Cc1ccc(C(=O)Nc2ccc(NS(=O)(=O)C(F)(F)F)c(F)c2)cc1 | Dose-dependent effect | Dose-dependent effect | 2.1 µM | 0.998 | – | > 119 | > 250 µM | > 250 µM | > 119
CCS(=O)(=O)Nc1ccc(NC(=O)c2cc(C(F)(F)F)cc(C(F)(F)F)c2)cc1C | – | – | 12.5 µM | – | – | 10 | 126 µM | 124 µM | 10
CS(=O)(=O)Nc1ccc(NC(=O)c2cc(C(F)(F)F)cc(C(F)(F)F)c2)cc1Cl | – | – | 10.1 µM | – | – | 18 | 185 µM | 69.5 µM | 7
CCS(=O)(=O)Nc1ccc(NC(=O)c2cc(C(F)(F)F)cc(C(F)(F)F)c2)cc1Cl | – | – | 1.73 µM | – | – | 19 | 32.2 µM | 64.1 µM | 37
Cc1cc(NC(=O)c2cc(C(F)(F)F)cc(C(F)(F)F)c2)ccc1NS(=O)(=O)C(F)(F)F | – | – | 20.7 µM | – | – | 9 | 182 µM | 40.7 µM | 2
O=C(Nc1ccc(NS(=O)(=O)C(F)(F)F)c(Cl)c1)c1ccc(Cl)cc1 | – | – | > 62.5 µM | – | – | < 4 | 191 µM | 47.1 µM | < 1
O=C(Nc1ccc(NS(=O)(=O)C(F)(F)F)c(Cl)c1)c1cc(C(F)(F)F)cc(C(F)(F)F)c1 | – | – | 47.4 µM | – | – | > 5 | > 250 µM | 136 µM | 3

The next lines start with results.

inhibition [1] | inhibition [2] | IC50 [5] | logP [8] | logP at 48 h ([8]; 1-octanol/DDH2O) | SMILES | selectivity ratio [3] | IC50 [4] | IC50 [6] | selectivity ratio [7]
– | – | > 62.5 µM | – | – | CS(=O)(=O)Nc1ccc(NC(=O)c2ccc(Cl)c([N+](=O)[O-])c2)cc1Cl | < 4 | 204 µM | 43.6 µM | < 1
– | – | 8.78 µM | – | – | CCS(=O)(=O)Nc1ccc(NC(=O)c2cc(C(F)(F)F)cc(C(F)(F)F)c2)cc1F | > 28 | > 250 µM | > 250 µM | > 28
– | – | > 62.5 µM | – | – | CCS(=O)(=O)Nc1ccc(NC(=O)c2ccc(C#N)cc2)cc1F | < 1 | 26.4 µM | 107 µM | < 2
– | – | 8.39 µM | – | – | CCS(=O)(=O)Nc1ccc(NC(=O)c2ccc(Cl)c([N+](=O)[O-])c2)cc1F | 10 | 83.7 µM | 198 µM | 24
– | – | > 62.5 µM | – | – | CS(=O)(=O)Nc1ccc(NC(=O)c2ccc(Cl)c([N+](=O)[O-])c2)cc1F | < 1 | 23.1 µM | 102 µM | < 2
